Source: PubChem (several laboratories)
Many of the other results were omitted from the sample, so hits are more common in it than they were.
CHOP inhibitor = inhibitors of CHOP induction in ER stress response. CHO-K1 CHOP-promoter luciferase, tunicamycin-induced, 15-18 h. inhibition, % at 10 µM. hit rate 3.8% among 220,000. AID 2732;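 active = compounds that reduced the stress-induced luciferase reporter signal by more than about 70% of percent inhibition, limit read from the data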;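 note: 0% = tunicamycin plus vehicle and 100% = wells without tunicamycin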
iPSC survival up = enhancers of human iPSC single-cell survival; hit rate 0.044% among 360,000; hiPSC single-cell survival, ATPlite luminescence; 100% = ROCK inhibitor wells, 0% = DMSO; survival enhancement, % at 20 µM; in the data active = survival enhancement above about 18%;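 note: cells exposed to compounds for 16 hours before the ATP read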
UPR XBP1 act = activators of adaptive arm of unfolded protein response (XBP1) | CHO-XBP1 luciferase reporter, IRE1-XBP1 UPR activation, luminescence; percent of tunicamycin response, DMSO as zero | activation, % at 20 µM | hit rate 0.33% among 330,000;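 active = versus positive control, 20 µM dose yields 30% or more activation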;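 note: 100% = tunicamycin at 10 µg/mL and 0% = DMSO only wells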
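Signal: luciferase luminescence; Assay system: CHO-XBP1 luciferase reporter cells; Amount: one thousand reporter cells per well; Dosing: 20 µM single concentration, DMSO 1%; Benchmarks: high control tunicamycin 10 µg/mL final, low control DMSO vehicle only; Schedule: 6 h compound exposure at 37 °C, 5% CO2; Evaluation: percent activation relative to tunicamycin reference.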
H9c2 protect = modulators protecting cardiomyocytes from myocardial damage. protection from H2O2 cell death, % at 20 µM. AID 588492. H9c2 cardiomyocytes, H2O2 injury protection, ATPLite, 2 h. hit rate 0.63% among 360,000;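 active = compounds giving at least 50% protection of heart cells from peroxide-induced death in the single-dose screen, raw or plate-pattern-corrected value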;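 note: 0% = DMSO wells with peroxide and 100% = DMSO wells without peroxide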
CHOP UPR activ = apoptotic UPR (CHOP) activation. AID 449763. activation, % at 10 µM. hit rate 0.34% among 330,000. CHO-CHOP luciferase reporter, luminescence; percent of tunicamycin response over DMSO baseline;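 active = at 10 µM dose, activation of 40% or more, normalized to positive control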;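 note: 100% = tunicamycin at 10 µg/mL and 0% = DMSO alone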
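Material: CHO-CHOP cells, stable luciferase reporter of PERK-eIF2a-CHOP signalling; quantity: 500 reporter cells seeded per well; buffer or medium: F12 medium containing 10% fetal bovine serum; compound: one dose, 10 µM in 0.5% DMSO; incubation: 6 h compound treatment, 37 °C; measured by: Steady-Glo luciferase luminescence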
The depositor's hits bear a star; · = not tested or not shown.

SMILES | CHOP inhibitor | iPSC survival up | UPR XBP1 act | H9c2 protect | CHOP UPR activ
O=C(O)Cn1c2c(c3ccccc31)CSc1ccc(Cl)cc1-2 | · | 0 | · | 1 | ·
Cc1cc(C(=O)CSc2nnc3ccccn23)c(C)n1-c1ccccc1 | 73* | -1 | -8 | -21 | -10
O=C1c2ccccc2C(c2nnnn2-c2ccc3c(c2)OCCO3)N1CCc1ccccc1F (stereo not given) | · | 0 | · | · | ·
CC(C)CC(C(=O)NC1CCCCC1)N(Cc1cccs1)C(=O)c1snc(C(N)=O)c1N (stereo not given) | 24 | 0 | 10 | 51* | 1
N/C(=N\c1nc(C(F)(F)F)cc(=O)[nH]1)Nc1ccc(Cl)cc1 | 53 | · | -1 | · | -2
COc1ccc2c(C)nc(Nc3nc(-c4ccccc4)cc(=O)[nH]3)nc2c1 | 20 | 0 | 9 | 19 | -7
CC(C)C(=O)N=c1sc2cc(F)cc(F)c2n1C | 85* | -1 | 3 | -5 | -1
Oc1ccc(/C=N/N=C(c2ccccc2)c2ccccc2)c(O)c1O | 70* | -2 | · | 85* | ·
COc1ccccc1N1CCN(Cc2ccc(OC)c(OC)c2OC)CC1 | 10 | -1 | -3 | 6 | -1
O=C1c2cccc3cccc(c23)C(=O)N1c1nccs1 | 24 | -1 | 2 | 9 | 0
Cc1[nH]n(C(N)=S)c(=O)c1N=Nc1cccc([N+](=O)[O-])c1C | · | 0 | -2 | -5 | 4
O=C(NCc1ccco1)c1ccc(N2CCCCC2)c([N+](=O)[O-])c1 | 70* | 2 | 4 | 6 | 6
Cc1ccc(NC(=O)c2ncn(CCCN3CCN(c4ncccn4)CC3)n2)cc1C | · | 4 | · | -7 | ·
CCOc1cc(/C=N/NC(N)=O)cc(Br)c1OCC(=O)Nc1cccc2ccccc12 | -1 | 3 | 0 | 57* | 5
CCc1c(C)sc2nc(SCC(=O)Nc3cc(C)on3)n(CCOC)c(=O)c12 | 78* | -1 | -5 | -9 | 2
CCCn1c(NC(=O)c2ccc(Br)cc2)nc2ccccc21 | 83* | -2 | 2 | 2 | 1
O=c1[nH]nc(CNc2ccc(Cl)cc2Cl)c2ccccc12 | 71* | 0 | -1 | 30 | -1
CC(C)COc1cccc(C(=O)Nc2ccc(S(=O)(=O)N3CCOCC3)cc2)c1 | 80* | 0 | 6 | -8 | -1
O=C(N/N=C/c1cc([N+](=O)[O-])ccc1O)c1ccc(COc2ccc3c(c2)CCC3)o1 | · | 0 | 33* | 44 | 21
COc1ccc(-c2csc(C(C)(O)c3ccncc3)n2)cc1OC (stereo not given) | · | 2 | · | -9 | ·
Cc1cccc(C)c1NC(=O)COc1ccc2c(C)c(Cc3ccccc3)c(=O)oc2c1C | 96* | -3 | 6 | -20 | -1
O=C(c1ccc(Cl)c(Cl)c1)N1CCC(=O)N([C@H](COCc2cccc(C(F)(F)F)c2)Cc2ccccc2)CC1 | · | 0 | · | · | ·
Cc1cnn(-c2nc(-c3cccs3)cc(C(F)(F)F)n2)c1 | -3 | 2 | 2 | -3 | 0
CCOCc1c(C(=O)NC2=Nc3ccccc3NC(CC)=C2C(=O)OCC)oc2ccccc12 | 24 | -3 | -2 | 68* | -1
CCCNC(=O)C1(C)CCCN(Cc2ccc3c(c2)OCO3)C1 (stereo not given) | · | 3 | · | 4 | ·
SMILES | CHOP inhibitor | iPSC survival up | UPR XBP1 act | H9c2 protect | CHOP UPR activ
COc1ccc(S(=O)(=O)N2CCC3CC2c2c(-c4ccc(C(F)(F)F)cc4)cccc23)cc1 (stereo not given) | · | 0 | · | -1 | ·
CCCCOc1ccc(C(=O)NCCN2CCC(n3c(=O)[nH]c4ccccc43)CC2)cc1 | · | -1 | · | · | ·
COc1cccc(Oc2ccc(S(=O)(=O)N3CCOCC3)cc2[N+](=O)[O-])c1 | · | 2 | -1 | -7 | -2
CCOc1ccccc1-c1cncc(NC)n1 | · | 0 | · | 16 | ·
COCCOC(=O)c1c(C)oc2ccc(OC(=O)c3cccs3)cc12 | -4 | -1 | 0 | -11 | 3
CCN(C(=O)COC(=O)c1cc(Cl)ccc1OC)c1c(N)n(Cc2ccccc2)c(=O)[nH]c1=O | · | 4 | -1 | 2 | 0
CC(C)C[C@H]1CN(CCCC[C@@H]2CNC(=O)C(=O)N2Cc2ccccc2)C(=O)C(=O)N1CCc1ccccc1 | · | -2 | · | · | ·
COc1ccccc1-c1nnc(NC(=O)C(C)SC2=NCCS2)s1 (stereo not given) | 57 | 1 | -1 | -2 | 2
CCN(CC)C(=O)c1ccc(-c2nnc(Nc3ccc(O)cc3)c3ccccc23)cc1 | · | 0 | -5 | 59* | -1
CC(C)(C)c1ccc(CC(=O)N2CCC2(C)C(=O)NCc2cccc3ccccc23)cc1 (stereo not given) | · | -1 | · | -13 | ·
CCOC(=O)/C=C/C(=O)Nc1ccccc1-c1ccccc1NC(=O)/C=C/C(=O)OCC | 80* | 11 | · | -1 | ·
CCCCCc1nnc(NC(=O)OCCC)s1 | 15 | 0 | 2 | -4 | 9
CC1(C(=O)O)CCCN1C(=O)c1cc2ccccc2s1 (stereo not given) | · | 2 | · | 2 | ·
COc1ccc(-c2csc(NC(=O)c3ccccc3NS(=O)(=O)c3ccc(F)c(F)c3)n2)cc1 | 79* | -1 | 3 | -14 | 6
Fc1ccc(NC(=S)N2CCN(c3cccc(C(F)(F)F)c3)CC2)cc1 | 51 | 0 | -2 | -11 | -1
CC1(C)Oc2ccc3ccc(=O)oc3c2/C(=C/Nc2ccccn2)C1=O | 92* | 0 | 6 | 56* | -1
CCOc1ccc(/C=N/NC(=O)COc2ccccc2-c2ccccc2)cc1 | 78* | 0 | -4 | -2 | -1
Cc1cccc(C(C)C)c1NC(=O)COC(=O)c1cccc(S(=O)(=O)N2CCc3ccccc3C2)c1 | 85* | 0 | -1 | 4 | 0
N/C(=N/OC(=O)c1cccc([N+](=O)[O-])c1)c1cccc([N+](=O)[O-])c1 | 9 | -1 | 3 | -6 | 4
N#CC1=C(SCC(=O)NC23CC4CC(CC(C4)C2)C3)NC(=O)C(C#N)C12CCCCC2 (stereo not given) | 85* | 1 | -3 | -16 | 2
CC(=O)Nc1ccc(S(=O)(=O)N(Cc2cccnc2)Cc2cc3ccccc3[nH]c2=O)cc1 | · | 1 | 0 | 64* | 0
O=C(/C(=C/c1ccccc1)c1ccccc1)N1CCCCC1 | 87* | 0 | -1 | -6 | -2
COc1cc(NC(=O)c2ccco2)c(OC)cc1NC(=O)CCC(=O)Nc1cc(C)cc(C)c1 | 76* | -1 | 0 | 7 | -1
O=C1ON=C(c2ccccc2)/C1=C/c1ccc(O)c(O)c1 | · | 0 | 9 | 58* | 5
CC1(C(=O)NS(=O)(=O)c2ccc(Br)cc2)CCN1C(=O)C1CCCCC1 (stereo not given) | · | 1 | · | 0 | ·
Cc1cc(C)cc(OCC(=O)Nc2cccc(-c3nc4ncccc4o3)c2)c1 | 68 | 0 | 3 | 102* | 2
O=C(CSc1nc2cc(Cl)ccc2c(=O)n1Cc1ccco1)Nc1ccc(S(=O)(=O)N2CCOCC2)cc1 | 20 | -1 | 0 | -3 | -1
COC(=O)CCN(C1CCCCC1)S(=O)(=O)c1ccc(S(=O)(=O)NC2CCCCC2)cc1 | 75* | -1 | -1 | 2 | -3
COc1ccc(C(C)(C)C)cc1NC(=O)COC(=O)CN1C(=O)NC2(CCCCC2C)C1=O (stereo not given) | · | 0 | -1 | -1 | 0
